Measured values taken from ChEMBL document CHEMBL2029325, “Fused piperidines as a novel class of potent and orally available transient receptor potential melastatin type 8 (TRPM8) antagonists” (J Med Chem, 2012).
pIC50: −log10 of the molar value. ≈ marks a conversion by molar mass, not a printed value. Calls of active or inactive are those of the source. No cut-off for these calls is given here.

What was measured:
[1] = molecular target: Transient receptor potential cation channel subfamily M member 8 (Rattus norvegicus, UniProt Q8R455); test: Antagonist activity at rat TRPM8 expressed in CHO cells assessed as inhibition of icilin-induced Ca2+ influx incubated 2.5 mins prior icilin induction by flash luminometry; assay type: functional, cell-based
Sequence of Transient receptor potential cation channel subfamily M member 8 (Q8R455 whole entry): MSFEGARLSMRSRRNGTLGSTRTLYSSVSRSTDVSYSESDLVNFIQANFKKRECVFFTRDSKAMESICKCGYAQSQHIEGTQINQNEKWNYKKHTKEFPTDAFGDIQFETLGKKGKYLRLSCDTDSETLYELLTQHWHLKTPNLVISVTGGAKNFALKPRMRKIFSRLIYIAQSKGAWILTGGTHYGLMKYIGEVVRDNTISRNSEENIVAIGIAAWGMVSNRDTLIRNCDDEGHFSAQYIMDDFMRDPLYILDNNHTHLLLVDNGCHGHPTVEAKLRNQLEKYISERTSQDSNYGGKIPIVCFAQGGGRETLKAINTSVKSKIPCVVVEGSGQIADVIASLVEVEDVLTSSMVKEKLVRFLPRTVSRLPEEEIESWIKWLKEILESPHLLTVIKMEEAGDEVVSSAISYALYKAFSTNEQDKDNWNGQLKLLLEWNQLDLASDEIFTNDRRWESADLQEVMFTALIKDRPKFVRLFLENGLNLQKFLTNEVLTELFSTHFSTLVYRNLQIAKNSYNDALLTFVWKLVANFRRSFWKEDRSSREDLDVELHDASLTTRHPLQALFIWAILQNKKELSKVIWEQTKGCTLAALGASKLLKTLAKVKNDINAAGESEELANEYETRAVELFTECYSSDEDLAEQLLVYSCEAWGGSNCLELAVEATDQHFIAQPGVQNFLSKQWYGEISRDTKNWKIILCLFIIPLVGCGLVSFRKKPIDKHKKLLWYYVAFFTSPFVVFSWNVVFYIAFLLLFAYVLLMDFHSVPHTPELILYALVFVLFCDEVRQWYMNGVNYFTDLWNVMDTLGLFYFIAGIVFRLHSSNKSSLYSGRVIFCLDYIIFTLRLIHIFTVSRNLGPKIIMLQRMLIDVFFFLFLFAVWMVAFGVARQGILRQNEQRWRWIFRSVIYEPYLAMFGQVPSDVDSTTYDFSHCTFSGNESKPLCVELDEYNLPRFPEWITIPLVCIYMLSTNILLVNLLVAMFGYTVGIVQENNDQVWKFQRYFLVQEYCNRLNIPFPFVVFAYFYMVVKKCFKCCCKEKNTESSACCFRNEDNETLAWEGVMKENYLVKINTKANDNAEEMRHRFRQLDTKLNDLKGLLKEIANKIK
Summary of the method: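 CHO cells stably expressing rat TRPM8 under a tetracycline-inducible T-REx system, co-transfected with aequorin. Seeded 24 h before assay; expression induced with 0.5 μg/mL tetracycline. Luminescence was read on a CCD-camera luminometer.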

[2] = Intrinsic clearance in CD1 rat liver microsomes at 1 uM after 30 mins; assay type: ADME, Microsome; conditions: read-out: CLH
[3] = AUC (infinity) in Sprague-Dawley rat at 2 mg/kg, iv by LC-MS/MS analysis; assay type: ADME, organism-based; set-up: time infinity, dose 2 mg/kg, route intravenous; conditions: plasma
Summary of the method: (§1)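 Fed male Sprague–Dawley rats, n = 3, given 2 mg/kg iv in DMSO. Measured by LC/MS/MS; noncompartmental analysis; mean(SD).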

[4] = Volume of distribution at steady state in Sprague-Dawley rat at 2 mg/kg, iv by LC-MS/MS analysis; assay type: ADME, organism-based; set-up: dose 2 mg/kg, route intravenous; conditions: in vivo, read-out: Vdss; summary of the method: as §1
Rattus norvegicus [5] = test: Antinociceptive activity in Sprague-Dawley rat assessed as inhibition of icilin-induced wet-dog shakes at 100 mg/kg, po administered 90 mins prior icilin challenge measured for 30 mins; assay type: functional, organism-based; set-up: dose 100 mg/kg
Summary of the method: (§2)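 Male Sprague–Dawley rats (220–300 g, n = 5–13/treatment) were habituated 30 min to the room, then 20 min to an observation cylinder, kept out of sight of other rats. Compound or vehicle (5% Tween 80/Oraplus) given po 90 min before icilin (0.5 mg/kg ip in 100% PEG 400). Wet-dog shakes counted for 30 min afterwards.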

Plasma [6] = test: Plasma concentration in Sprague-Dawley rat at 100 mg/kg, po; assay type: ADME, organism-based; set-up: dose 100 mg/kg, route oral; conditions: in vivo
Summary of the method: (§3)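 Male Sprague–Dawley rats (n = 8 per group) dosed po in 5% Tween 80/Oraplus 90 min before icilin challenge in the wet-dog-shake study. Plasma collected 2 h after oral dosing.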

[7] = AUC (infinity) in Sprague-Dawley rat at 10 mg/kg, po by LC-MS/MS analysis; assay type: ADME, organism-based; set-up: time infinity, dose 10 mg/kg, route oral; conditions: plasma
Summary of the method: (§4)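 Fasted male Sprague–Dawley rats, n = 3, given 10 mg/kg by oral gavage as a suspension in 5% Tween 80/Oraplus. Plasma taken predose and at 0.25, 0.5, 1, 2, 4, 6, 8, 12 and 16 h. Measured by LC/MS/MS; noncompartmental analysis; mean(SD).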

[8] = Cmax in Sprague-Dawley rat at 10 mg/kg, po by LC-MS/MS analysis; assay type: ADME, organism-based; set-up: dose 10 mg/kg, route oral; conditions: in vivo; summary of the method: as §4
[9] = Oral bioavailability in Sprague-Dawley rat at 10 mg/kg by LC-MS/MS analysis; assay type: ADME, organism-based; conditions: in vivo; summary of the method: as §4
Rattus norvegicus [10] = test: Antinociceptive activity in po dosed Sprague-Dawley rat assessed as inhibition of icilin-induced wet-dog shakes administered 90 mins prior icilin challenge measured for 30 mins; assay type: functional, organism-based; summary of the method: as §2
Rattus norvegicus [11] = test: Antinociceptive activity in Sprague-Dawley rat assessed as inhibition of icilin-induced wet-dog shakes at 3 mg/kg, po administered 90 mins prior icilin challenge measured for 30 mins; assay type: functional; summary of the method: as §2
Rattus norvegicus [12] = test: Antinociceptive activity in Sprague-Dawley rat assessed as inhibition of icilin-induced wet-dog shakes at 30 mg/kg, po administered 90 mins prior icilin challenge measured for 30 mins; assay type: functional; summary of the method: as §2
Plasma [13] = test: Plasma concentration in Sprague-Dawley rat at 30 mg/kg, po; assay type: ADME, organism-based; set-up: dose 30 mg/kg, route oral; conditions: in vivo; summary of the method: as §3

| Structure (SMILES) | pIC50 [1] | microsomal CLint at 1 µM [2] | further results |
| --- | --- | --- | --- |
| CC(C)C(=O)N1CCc2sccc2C1c1ccc(C(F)(F)F)cc1 (centres undefined) | 5.90 | > 399 µL/min/mg | – |
| CCCC1c2ccsc2CCN1C(=O)Nc1ccccc1 (centres undefined) | 6.53 | > 399 µL/min/mg | – |
| O=C(Nc1ccc(F)cc1)N1CCc2ccsc2C1c1ccc(C(F)(F)F)cc1 (centres undefined) | 6.82 | 206 µL/min/mg | – |
| O=C(Nc1ccc(F)cc1)N1CCc2ccccc2[C@@H]1c1ccc(C(F)(F)F)cc1 | – | – | AUC(0-inf) [3]: 347 ng·h/mL; Vd [4]: 15.8 L/kg; inhibition (Rattus norvegicus [5]): inactive; Cp (Plasma [6]): 521 ng/mL |
| O=C(Nc1ccccc1)N1CCc2sccc2C1c1ccc(Cl)cc1 (centres undefined) | 6.25 | > 399 µL/min/mg | – |
| FC(F)(F)c1ccc(C2c3ccsc3CCN2Cc2ccccc2)cc1 (centres undefined) | < 4.70 | > 399 µL/min/mg | – |
| O=C(Nc1ccccc1)N1CCc2sccc2C1c1ccc(F)cc1 (centres undefined) | 5.74 | > 399 µL/min/mg | – |
| O=C(Nc1ccc(Cl)cc1)N1CCc2sccc2C1c1ccc(C(F)(F)F)cc1 (centres undefined) | 5.79 | 162 µL/min/mg | – |
| O=C(Nc1ccc(F)cc1)N1CCc2c(F)cccc2C1c1ccc(C(F)(F)F)cc1 (centres undefined) | 7.00 | 48 µL/min/mg | – |
| O=C(Nc1ccccc1)N1CCc2sccc2C1c1cccc(F)c1 (centres undefined) | 5.88 | > 399 µL/min/mg | – |
| O=C(Nc1ccccc1)N1CCc2sccc2C1c1ccccc1Cl (centres undefined) | 6.85 | > 399 µL/min/mg | – |
| O=C(Nc1ccc(F)cc1)N1CCc2ccc(F)cc2C1c1ccc(C(F)(F)F)cc1 (centres undefined) | 6.72 | 34 µL/min/mg | – |
| O=C(Cc1ccc(F)cc1)N1CCc2sccc2C1c1ccc(C(F)(F)F)cc1 (centres undefined) | 6.05 | > 399 µL/min/mg | – |
| O=C(Nc1ccc(F)cc1)N1CCc2sccc2C1c1ccc(C(F)(F)F)cc1 (centres undefined) | 6.47 | 178 µL/min/mg | – |
| CC(C)CN1CCc2sccc2C1c1ccc(C(F)(F)F)cc1 (centres undefined) | < 4.70 | – | – |
| O=C(N1CCOCC1)N1CCc2sccc2C1c1ccc(C(F)(F)F)cc1 (centres undefined) | < 4.70 | > 399 µL/min/mg | – |
| O=C(Nc1ccc(F)cc1)N1CCn2cccc2C1c1ccc(C(F)(F)F)cc1 (centres undefined) | 6.74 | 123 µL/min/mg | – |
| O=C(Nc1cccc(F)c1)N1CCc2sccc2C1c1ccc(C(F)(F)F)cc1 (centres undefined) | 6.11 | 278 µL/min/mg | – |
| O=C(c1cccc(F)c1)N1CCc2sccc2C1c1ccc(C(F)(F)F)cc1 (centres undefined) | < 4.70 | > 399 µL/min/mg | – |
| O=C(Nc1ccccc1)N1CCc2sccc2C1c1ccc(C(F)(F)F)cc1 (centres undefined) | 6.54 | 211 µL/min/mg | – |
| O=C(Nc1ccc(F)cc1)N1CCc2ccccc2[C@H]1c1ccc(C(F)(F)F)cc1 | – | – | AUC(0-inf) [3]: 763 ng·h/mL; Vd [4]: 15.3 L/kg; AUC(0-inf) [7]: 1750 ng·h/mL; Cmax [8]: 265 ng/mL; bioavailability [9]: 57%; EC50 (Rattus norvegicus [10]): 0.209 µg/mL (≈ 0.504 µM); inhibition (Rattus norvegicus [10]): Dose-dependent effect; inhibition in vivo at 3 mg/kg (Rattus norvegicus [11]): 30%; inhibition in vivo at 30 mg/kg (Rattus norvegicus [12]): > 80%; Cp (Plasma [13]): 460 ng/mL |
| FC(F)(F)c1ccc(C2NCCc3sccc32)cc1 (centres undefined) | < 4.70 | > 399 µL/min/mg | – |
| O=C(Nc1ccccc1F)N1CCc2sccc2C1c1ccc(C(F)(F)F)cc1 (centres undefined) | 6.22 | 342 µL/min/mg | – |
| O=C(Nc1ccccc1)N1CCc2sccc2C1C1CC1 (centres undefined) | 5.25 | > 399 µL/min/mg | – |

| Structure (SMILES) | pIC50 [1] | microsomal CLint at 1 µM [2] | further results |
| --- | --- | --- | --- |
| O=C(Nc1ccc(F)cc1)N1CCc2cccc(F)c2C1c1ccc(C(F)(F)F)cc1 (centres undefined) | 6.10 | 43 µL/min/mg | – |
| O=C(Nc1ccccc1)N1CCc2sccc2C1c1ccccc1 (centres undefined) | 5.77 | > 399 µL/min/mg | – |
| O=C(Nc1ccc(F)cc1)N1CCCCC1c1ccc(C(F)(F)F)cc1 (centres undefined) | 5.57 | 285 µL/min/mg | – |
| O=C(Nc1ccc(F)cc1)N1Cc2ccccc2C1c1ccc(C(F)(F)F)cc1 (centres undefined) | 6.47 | 64 µL/min/mg | – |
| CC1c2ccsc2CCN1C(=O)Nc1ccccc1 (centres undefined) | 5.17 | – | – |
| O=C(NC1CC1)N1CCc2sccc2C1c1ccc(C(F)(F)F)cc1 (centres undefined) | 5.92 | > 399 µL/min/mg | – |
| O=C(Nc1ccccc1)N1CCc2sccc2C1c1cccc(C(F)(F)F)c1 (centres undefined) | 5.74 | > 399 µL/min/mg | – |
| CC(C)NC(=O)N1CCc2sccc2C1c1ccc(C(F)(F)F)cc1 (centres undefined) | 6.26 | > 399 µL/min/mg | – |
| O=C(c1ccccc1F)N1CCc2sccc2C1c1ccc(C(F)(F)F)cc1 (centres undefined) | 6.29 | > 399 µL/min/mg | – |
| O=C(Nc1ccc(F)cc1)N1CCCc2ccccc2C1c1ccc(C(F)(F)F)cc1 (centres undefined) | < 4.70 | 146 µL/min/mg | – |
| O=C(Nc1ccccc1)N1CCc2sccc2C1c1cccc(Cl)c1 (centres undefined) | 5.54 | > 399 µL/min/mg | – |
| O=C(Nc1ccc(F)cc1)N1CCc2occc2C1c1ccc(C(F)(F)F)cc1 (centres undefined) | 6.59 | 109 µL/min/mg | – |
| O=C(c1ccc(F)cc1)N1CCc2sccc2C1c1ccc(C(F)(F)F)cc1 (centres undefined) | < 4.70 | 248 µL/min/mg | – |
| O=C(Nc1ccc(F)cc1)N1CCc2scnc2C1c1ccc(C(F)(F)F)cc1 (centres undefined) | 7.03 | 110 µL/min/mg | – |
| O=C(Nc1ccc(F)cc1)N1CCc2ccoc2C1c1ccc(C(F)(F)F)cc1 (centres undefined) | 6.64 | 164 µL/min/mg | – |
| O=C(Nc1ccccc1)N1CCc2sccc2C1c1ccccc1C(F)(F)F (centres undefined) | 6.62 | > 399 µL/min/mg | – |
| CCCC1c2ccsc2CCN1C(=O)Nc1ccc(Cl)cc1 (centres undefined) | 5.86 | > 399 µL/min/mg | – |
| O=C(Nc1ccccc1)N1CCc2sccc2C1c1ccccc1F (centres undefined) | 5.64 | > 399 µL/min/mg | – |
| Cn1cnc2c1CCN(C(=O)Nc1ccc(F)cc1)C2c1ccc(C(F)(F)F)cc1 (centres undefined) | 6.59 | 36 µL/min/mg | – |
| COc1ccc(NC(=O)N2CCc3sccc3C2c2ccc(C(F)(F)F)cc2)cc1 (centres undefined) | 5.63 | 203 µL/min/mg | – |
| O=C(Nc1ccc(F)cc1)N1CCc2nc[nH]c2C1c1ccc(C(F)(F)F)cc1 (centres undefined) | 5.84 | 23 µL/min/mg | – |
| O=C(Nc1ccc(F)cc1)N1CCc2cc(F)ccc2C1c1ccc(C(F)(F)F)cc1 (centres undefined) | 6.52 | 40 µL/min/mg | – |
| O=C(Nc1ccccc1)N1CCc2sccc2C1 | < 4.70 | 180 µL/min/mg | – |
| CC(C)N1CCc2sccc2C1c1ccc(C(F)(F)F)cc1 (centres undefined) | < 4.70 | < 14 µL/min/mg | – |
